# PubChem BioAssay
# Calls of active or inactive are those of the source.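 The calls were made as follows, unless noted: active = Her2 level under about 52% in both replicate screens, with viability over 70% of control (limit read from the data); inconclusive = Her2 under the limit in one screen only, or viability under 70%; inactive = Her2 level above the set limit.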
# Tests used:
# [1] = reducers of endogenous Her2 protein level, primary screen, SKBR3 breast tumor cells, AlphaScreen, ATP viability (AID 461); conditions: 18-24 h, measured here: SKBR3 viability, ATP luminescence, at 10 µM;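 as to Her2 level: lower value means less Her2 protein in the cells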;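 as to viability: percent of carrier control wells set as 100% viability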
# [2] = target: Receptor tyrosine-protein kinase erbB-2 (Homo sapiens) (UniProt P04626); assay: as above; conditions: 18-24 h, at 10 µM, stronger effect = lower value
# Receptor tyrosine-protein kinase erbB-2 (Homo sapiens), sequence (P04626 whole entry, looked up): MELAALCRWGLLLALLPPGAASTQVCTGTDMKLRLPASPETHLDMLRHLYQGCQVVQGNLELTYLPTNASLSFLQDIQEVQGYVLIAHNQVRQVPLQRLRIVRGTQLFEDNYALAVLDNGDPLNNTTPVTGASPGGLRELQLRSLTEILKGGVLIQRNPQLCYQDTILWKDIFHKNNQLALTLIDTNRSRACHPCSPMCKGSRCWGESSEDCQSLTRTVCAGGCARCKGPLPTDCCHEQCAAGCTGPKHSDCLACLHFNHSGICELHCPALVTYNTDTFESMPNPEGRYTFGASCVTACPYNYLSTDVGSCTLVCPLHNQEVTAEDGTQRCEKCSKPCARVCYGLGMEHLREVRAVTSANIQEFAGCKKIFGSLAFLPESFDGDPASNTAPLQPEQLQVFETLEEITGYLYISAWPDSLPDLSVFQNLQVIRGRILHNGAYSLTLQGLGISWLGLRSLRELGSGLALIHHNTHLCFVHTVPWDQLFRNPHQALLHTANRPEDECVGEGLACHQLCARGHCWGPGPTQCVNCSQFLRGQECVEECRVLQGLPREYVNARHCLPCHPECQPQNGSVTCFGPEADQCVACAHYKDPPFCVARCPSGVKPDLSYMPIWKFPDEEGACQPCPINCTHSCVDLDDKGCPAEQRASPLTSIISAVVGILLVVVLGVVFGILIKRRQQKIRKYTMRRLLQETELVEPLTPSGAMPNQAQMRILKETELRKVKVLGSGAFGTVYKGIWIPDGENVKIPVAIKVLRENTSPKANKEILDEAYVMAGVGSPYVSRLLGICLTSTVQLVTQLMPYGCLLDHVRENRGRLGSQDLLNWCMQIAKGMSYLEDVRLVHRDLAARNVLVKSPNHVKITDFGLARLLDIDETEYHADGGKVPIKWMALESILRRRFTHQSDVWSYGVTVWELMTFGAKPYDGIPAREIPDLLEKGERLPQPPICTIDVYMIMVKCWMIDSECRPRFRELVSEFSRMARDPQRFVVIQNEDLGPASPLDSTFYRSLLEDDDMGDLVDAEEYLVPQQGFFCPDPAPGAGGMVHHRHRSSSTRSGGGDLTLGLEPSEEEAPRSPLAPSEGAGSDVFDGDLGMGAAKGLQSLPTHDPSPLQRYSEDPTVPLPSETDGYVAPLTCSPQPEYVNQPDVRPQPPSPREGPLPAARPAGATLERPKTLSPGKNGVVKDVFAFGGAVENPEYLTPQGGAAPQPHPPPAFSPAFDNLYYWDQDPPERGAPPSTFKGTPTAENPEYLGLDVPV
# [3] = SK-BR-3 cell growth inhibitors, pilot screen, 24 h, human (AID 572;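 active = viability at or below 10% of carrier control in both of two separate runs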;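 also: compound exposure lasted between 18 and 24 h rather than exactly 24 h; 100% = carrier-treated control wells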); conditions: SK-BR-3 viability, CellTiter-Glo luminescence, at 10 µM, stronger effect = lower value
# [4] = HUVEC growth inhibition – cell-based, human, primary screen (AID 575;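 active = viability at or below 30% in both replicate assays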;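 also: 100% = median of untreated cell wells with 0.1% DMSO on each plate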); conditions: HUVEC proliferation, CellTiter-Glo luminescence, 72 h; at 10 µM; stronger effect = lower value
# Outline: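 Test system – primary HUVEC, no more than 12 passages · Dosing – one dose, 10 µM final, 0.1% DMSO · Times – 72 h treatment at 37 °C · Measured by – ATP-based CellTiter-Glo luminescent read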
# [5] = growth inhibitors of H69AR lung tumor, primary screen, human, duplicate replicates (AID 580;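 active = viability at or under a set limit in both replicates, limit being median viability minus 3 SD, cut at about 48% in these data, passing the limit was not always enough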;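 also: 100% = mean luminescence of untreated wells and 0% = no signal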); conditions: H69AR lung tumor cells viability, ATP luminescence, 72 h; at 10 µM; stronger effect = lower value
# [6] = reversal of MRP1-mediated doxorubicin resistance, pilot screen, H69AR cells, doxorubicin co-treatment (AID 601;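 active = viability loss from added drug above about 55%, and viability with drug at most 40%, in both replicates, limit read from the data, passing the limit was not always enough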); conditions: CellTiter-Glo, 72 h, at 10 µM; for differential viability (reversal): stronger effect = higher value
# [7] = 384-well plate pilot, post-Golgi transport modulator project, inhibition of yeast transport mutant growth (AID 636; in the data active = inhibition above about 31%); conditions: absorbance 615 nm, about 18 h, stronger effect = higher value
# [8] = growth suppression of yeast trafficking mutant, preliminary HTS, modulators of trafficking downstream of Golgi apparatus project, 1536-format plate, OD 615 nm (AID 637; in the data active = inhibition above about 30%); conditions: yeast transport mutant growth, absorbance 615 nm, 18 h; stronger effect = higher value
# [9] = H69AR cells + 2 uM doxorubicin, measured here: viability with 2 uM doxorubicin, stronger effect = lower value
# [10] = H69AR cells, compound alone cytotoxicity
SMILES,viability [1] [%],Her2 level [2],viability [3],viability [4],viability [5],differential viability (reversal) ([6]; H69AR cells + 2 uM doxorubicin),"viability [6, 9] [%]","viability [6, 10] [%]",inhibition [7],inhibition [8]
Cc1nn(-c2ccccc2)c(C)c1/C=N/O,106,104% (inactive),106% (inactive),100% (inactive),96.5% (inactive),11.4% (inactive),85.1,96.5,-4.73% (inactive),3.93% (inactive)
Cc1cc2c(cc1C)-c1nnnn1C(C)(C)C2,110,97.5% (inactive),110% (inactive),101% (inactive),91.9% (inactive),4.78% (inactive),87.1,91.9,-9.07% (inactive),-5.24% (inactive)
CC(C)c1ccc(S(=O)(=O)N2CCN(C(=O)c3cccc(F)c3)CC2)cc1,106,104% (inactive),106% (inactive),92% (inactive),88.3% (inactive),-8.65% (inactive),96.9,88.3,-5.73% (inactive),3.28% (inactive)
CCOC(=O)N1CCN(c2nc(-c3ccc(Cl)cc3)cs2)CC1,79.5,125% (inactive),79.5% (inactive),98.3% (inactive),89.1% (inactive),-9.49% (inactive),98.6,89.1,-4.23% (inactive),-7.83% (inactive)
COCCn1nnnc1C(c1cc2cc(OC)ccc2[nH]c1=O)N1CCC(Cc2ccccc2)CC1 (stereo not given),124,80% (inactive),124% (inactive),65.4% (inactive),9.35% (active),-15.4% (inactive),24.8,9.35,-7.87% (inactive),-2.38% (inactive)
CCOC(=O)c1c(NC(=O)c2ccn(CC)n2)sc2c1CCCC2,88,70% (inactive),88% (inactive),75.5% (inactive),77.2% (inactive),-15% (inactive),92.2,77.2,-4.74% (inactive),1.67% (inactive)
CC(=O)c1cccc(NC(=O)N2CCCC2C(=O)NCc2ccc(C)cc2)c1 (stereo not given),104,93.5% (inactive),104% (inactive),92.5% (inactive),95.6% (inactive),8.41% (inactive),87.1,95.6,-8.92% (inactive),8.33% (inactive)
CC(C)CN(C(=O)COC(=O)Cc1n[nH]c(=O)c2ccccc12)C1CCS(=O)(=O)C1 (stereo not given),97.5,98.5% (inactive),97.5% (inactive),93.6% (inactive),90.1% (inactive),4.47% (inactive),85.7,90.1,-3.12% (inactive),-1.75% (inactive)
CC(=O)NC(Cc1cc(C)ccc1C)C(=O)N1CCN(C(=O)Nc2ccc(C(C)=O)cc2)CC1 (stereo not given),102,101% (inactive),102% (inactive),109% (inactive),88.7% (inactive),-5.32% (inactive),94,88.7,-4.62% (inactive),-11.3% (inactive)
Cc1nn(-c2ccccc2)c2sc(C(=O)N3CCOCC3)cc12,88.5,84.5% (inactive),88.5% (inactive),71.9% (inactive),87.3% (inactive),-2.3% (inactive),89.6,87.3,-6% (inactive),-0.48% (inactive)
COc1ccccc1OCCn1c(=O)sc2ccccc21,95,93% (inactive),95% (inactive),89.6% (inactive),99.6% (inactive),-8.55% (inactive),108,99.6,-1.05% (inactive),-7.94% (inactive)
Fc1cccc2sc(N3CCOCC3)nc12,93.5,80.5% (inactive),93.5% (inactive),83.9% (inactive),96.8% (inactive),15.4% (inactive),81.4,96.8,-4.87% (inactive),5.17% (inactive)
C=CC(O)(C#CCN(CC)CC)c1ccccc1 (stereo not given),96.5,89% (inactive),96.5% (inactive),102% (inactive),99.9% (inactive),10.1% (inactive),89.9,99.9,-2.03% (inactive),-0.63% (inactive)
Cn1nnnc1SCC(=O)NCc1ccco1,95,110% (inactive),95% (inactive),91.8% (inactive),95.8% (inactive),9.46% (inactive),86.3,95.8,1.2% (inactive),-6.72% (inactive)
